In PMC2750823 (Molecular cancer therapeutics, 2009):
pEC50: −log10 of the molar value.

How the values were obtained:
[1] = tested on: RS11846 human lymphoma cell line; experiment: Apoptosis, Annexin V-FITC and propidium iodide assay; assay type: cell-based; settings: read-out: RS11846 EC50 (Annexin V-FITC and propidium iodide assay)
[2] = tested on: H460 human lung cancer cell line; experiment: Cell viability, ATP-LITE assay; assay type: cell-based; settings: NCI-H460, 72 h, read-out: H460 EC50
Method in brief: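 H460 cells were grown in F12 or RPMI1640 with 5 mM L-glutamine, 5% FBS and penicillin/streptomycin, then plated at 2000 cells/well. After 24 h, fresh 5% medium was added, followed by test compound at final concentrations in 0.1% DMSO. Viability was read with ATP-LITE after 72 h of treatment, and data were normalized to DMSO-treated cells.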

[3] = tested on: RS11846 human lymphoma cell line; experiment: Cell viability, ATP-LITE assay; assay type: cell-based; settings: 72 h, read-out: RS11846 EC50 (ATP-LITE assay)
Method in brief: (§1)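 Human cancer cells are grown in F12 or RPMI1640 medium with 5 mM L-glutamine, 5% FBS and penicillin/streptomycin. Cells are seeded at densities chosen by doubling time. Fresh 5% serum medium is added, and test compound is applied 24 h after seeding at varied concentrations in 0.1% DMSO. After 72 h, ATP is read with ATP-LITE reagent and normalized to DMSO-treated controls.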

PC3ML cells = experiment: Cell viability, ATP-LITE assay; assay type: cell-based; settings: Homo sapiens, PC3-ML, 72 h, read-out: PC3ML EC50
Method in brief: as §1

H1299 cells = experiment: Cell viability, ATP-LITE assay; assay type: cell-based; settings: Homo sapiens, NCI-H1299, 72 h, read-out: H1299 EC50
[4] = Liver microsomal stability; assay type: in vitro ADME; settings: rat, microsomes, 4 µM, pH 7.4
Plasma stability = assay type: in vitro ADME; settings: rat, 100 µM
H1299 = settings: cited from earlier work
Mcl-1 = settings: cited from earlier work

Cc1cc2c(C(C)C)c(O)c(O)c(C=O)c2c(O)c1-c1c(C)cc2c(C(C)C)c(O)c(O)c(C=O)c2c1O [Gossypol]
pEC50 [1]: 5.37
pEC50 [2]: 5.52
pEC50 [3]: 5.66
pEC50 (PC3ML cells): 5.51
pEC50 (H1299 cells): 5.22

Cc1cc2c(C(C)C)c(O)c(O)cc2c(O)c1-c1c(C)cc2c(C(C)C)c(O)c(O)cc2c1O [Apogossypol]
pEC50 [1]: 5.07
Microsomal Stability (T=1 hr) [4]: 60%
pEC50 [2]: 5.24
pEC50 [3]: 5.30
pEC50 (PC3ML cells): 4.99
Plasma Stability (T=1 hr) (Plasma stability): 53%

CN(C)CC[C@H](CSc1ccccc1)Nc1ccc(S(=O)(=O)NC(=O)c2ccc(N3CCN(Cc4ccccc4-c4ccc(Cl)cc4)CC3)cc2)cc1[N+](=O)[O-] [ABT-737]
killing Mcl-1 overexpressing cell lines such as the H1299 (H1299): not effective
effectiveness against Mcl-1 (Mcl-1): not effective
